Active and inactive are the calls of the source. The rule behind the calls is not given here.
Legend:
Pyridoxal kinase = molecular target: T1, Pyridoxal kinase (Homo sapiens, UniProt O00764); experiment: Noncompetitive inhibition of pyridoxal phosphokinase (unknown origin) using ATP-gamma-[32P]
T1 sequence (O00764 whole entry): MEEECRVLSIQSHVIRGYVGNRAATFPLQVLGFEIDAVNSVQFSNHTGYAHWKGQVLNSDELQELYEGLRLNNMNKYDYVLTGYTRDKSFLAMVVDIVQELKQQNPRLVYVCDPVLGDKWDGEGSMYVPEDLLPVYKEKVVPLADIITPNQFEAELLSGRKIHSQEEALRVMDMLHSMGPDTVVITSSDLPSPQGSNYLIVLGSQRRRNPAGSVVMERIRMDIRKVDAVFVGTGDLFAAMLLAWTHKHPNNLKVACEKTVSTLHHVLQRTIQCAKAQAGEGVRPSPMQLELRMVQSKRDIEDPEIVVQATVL

TA3 [1] = experiment: Growth inhibition of mouse TA3 cells after 3 days incubation in presence of 10^-5 M pyridoxal; format: functional
Method in brief: (§1)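 Mouse mammary adenocarcinoma TA3 cells were grown in stationary upright tubes with 10% horse serum and pyridoxal at 10⁻⁷ M (minimal growth) or 10⁻⁵ M. The inoculum was 50 000 cells, with compound added in an equal volume of medium. Cells were incubated for 3 days, and growth was read by protein assay. Five tubes were used per concentration, with repeats for active compounds. The 50% inhibitory concentration was derived.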

TA3 [2] = experiment: Growth inhibition of mouse TA3 cells after 3 days incubation in presence of 10^-7 M pyridoxal; format: functional; conditions: for IC50: Mus musculus, TA3, 72 h, read-out: ID50 (the source's name); method in brief: as §1
TA3 [3] = experiment: Growth inhibition of mouse TA3 cells at 10^-4 M after 3 days incubation in presence of 10^-7 M pyridoxal; format: functional

Compound	ID50 (TA3 [1])	IC50 (TA3 [2]) [µM]	inhibition (TA3 [1])	other results
C=Cc1ncc(CO)c(C)c1O.Cl	3.2 ×10⁻⁵ M	3		Ki (Pyridoxal kinase): 68.1 µM
C=Cc1c(CO)cnc(CO)c1O				inhibition (TA3 [3]): inactive
C=Cc1ncc(CO)c(CO)c1O		9.4	Active	
Cc1c(CO)cnc(/C=N/NC(N)=S)c1O		2.7	Active	
C=Cc1ncc(COP(=O)(O)O)c(C=C)c1O				inhibition (TA3 [3]): inactive
Cc1c(CO)cnc(C=O)c1O	1.6 ×10⁻⁴ M			ID50 (TA3 [2]): 6 ×10⁻⁵ M
C=Cc1ncc(CO)c(C=C)c1O.Cl	3.2 ×10⁻⁵ M	6.8		
C=Cc1c(CO)cnc(C)c1O		0.0025	inactive	
Cc1c(CO)cnc(CO)c1O				inhibition (TA3 [3]): inactive
C=Cc1ncc(COP(=O)(O)O)c(C)c1O	1.8 ×10⁻⁴ M			ID50 (TA3 [2]): 3.8 ×10⁻⁵ M
Cc1c(CO)cnc(/C=N/O)c1O				inhibition (INH) (TA3 [3]): 40%
Cc1ncc(CO)c(C)c1O			inactive	ID50 (TA3 [2]): 6.8 ×10⁻⁸ M
